Measured values gathered from unrelated publications.
Protocols differ between the studies behind these lines.
Target: 5-hydroxytryptamine receptor 7 (HTR7, Homo sapiens, UniProt P34969)
Technique: radioligand

The Ki of CN1CCN(CCCN2c3ccccc3Sc3ccc(C(F)(F)F)cc32)CC1 is reported as 497 nM (ligand displacement; cell membranes).
CCc1nc2cc(OCCCCN3CCC(c4cccc(Cl)c4Cl)CC3)ccc2s1 has a Ki of 160 nM (cell-free assay).
CC1(CCN2CCc3ccccc3C2)Cc2cc(Cl)ccc2C1=O (racemic) gave a Ki of 2.1 nM (ligand displacement).
O=C1c2ccccc2CCN1CCCCN1CCN(c2cccc(Cl)c2Cl)CC1 gave a Ki of 21 nM (ligand displacement).
With Cc1nc2sccn2c(=O)c1CCN1CCC(=C(c2ccc(F)cc2)c2ccc(F)cc2)CC1 the Ki was 468 nM (ligand displacement; cell membranes).
For CNc1nc2cc(OCCCCN3CCC(c4cccc(Cl)c4Cl)CC3)ccc2s1, the Ki was 95 nM (cell-free assay).
O=C(CCCN1CCCN(c2ccc(Cl)cc2)CC1)c1ccc(F)cc1 has a Ki of 78 nM (ligand displacement).
With CCCCN1CCC(COC(=O)c2ccc(N)c(OCF)c2)CC1 the Ki was greater than 10000 nM (cell-free assay).
